Measurements: ChEMBL document CHEMBL1133006, “Synthesis and evaluation of several new (2-chloroethyl)nitrosocarbamates as potential anticancer agents” (J Med Chem, 2000)
pIC50: −log10 of the molar value. In brackets after ≈: the same amount, converted by molar mass.

Key:
NCI-H23 [1] = assay: In vitro cytotoxicity was evaluated against lung NCI-H23 cells; type: functional, cell-based; settings: Homo sapiens
How it was run: (§1)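 Cells dispersed with trypsin/EDTA, suspended at 5 × 10⁴/mL and seeded in 96-well plates. Compounds dissolved in 100% DMSO, diluted in complete medium and added in 100-µL samples, eight replicate wells per concentration. Controls were mock, vehicle (DMSO in medium) and doxorubicin 200 µM. Incubation 72 h, read by XTT or neutral red uptake, IC₅₀ calculated in µM.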

CAKI-1 (Homo sapiens) [2] = assay: In vitro cytotoxicity was evaluated against renal CAKI-1 cells; […]
SK-MEL-28 [3] = assay: In vitro cytotoxicity was evaluated against melanoma SK-MEL-28 cells; […]; type: functional, cell-based; settings: Homo sapiens; how it was run: as §1
SNB-7 [4] = assay: In vitro cytotoxicity was evaluated againstCNS SNB-7 cells; type: functional, cell-based; settings: Homo sapiens; how it was run: as §1
DLD-1 (Homo sapiens) [5] = assay: In vitro cytotoxicity was evaluated against colon DLD-1 cells
SK-MEL-28 (Homo sapiens) [6] = assay: In vitro cytotoxicity was evaluated against melanoma SK-MEL-28 cells; 1 x 10e1; 1 x 10E1
CAKI-1 (Homo sapiens) [7] = assay: In vitro cytotoxicity was evaluated against renal CAKI-1 cells; 2 x 10E1
DLD-1 (Homo sapiens) [8] = assay: In vitro cytotoxicity was evaluated against colon DLD-1 cells; 2 x 10E1
Mus sp. [9] = organism: Mus sp.; assay: Difference in the median of times poststaging for tumors of the treated (T) groups to double in mass twice compared to the median of the control (C) group; type: functional
How it was run: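 M5076 sarcoma, 5 × 10⁶ cells implanted sc in B6C3F₁ mice (implantation = day 0). Compound given ip on days 10-14 at optimal dosage (≤LD10). T-C is the difference in median time after staging for treated versus control tumors to double in mass twice, in days.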

SNB-7 [10] = assay: In vitro cytotoxicity was evaluated againstCNS SNB-7 cells; 3 x 10E1; type: functional, cell-based; settings: Homo sapiens; how it was run: as §1
P388 [11] = assay: Antitumor activity was measured by % increase in life span (ILS) of CD2F1 mice implanted with P388 murine leukemia cell at a dose of 25 mg/kg; type: functional, Mus sp.; settings: Mus musculus
Mus sp. [12] = assay: Antitumor activity against subcutaneously implanted M5076 murine sarcoma in B6C3F1 mice (5x10E6) at 12.5 mg/kg on day 10 to 14, expressed tumor-free surv/total; 0/5; type: functional; settings: route subcutaneous
How it was run: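 B6C3F1 mice got 5 × 10⁶ M5076 sarcoma cells sc (implant day = day 0). Drug was given ip at 12.5 mg/kg/dose on days 10-14, 5 mice per group. Tumor-free survivors/total were recorded. T-C was the difference in median time after staging for tumors to double in mass twice, treated versus control.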

P388 [13] = assay: Antitumor activity measured by % increase in life span (ILS) of CD2F1 mice implanted with murine leukemia cells expressed as net log cell kill; type: functional, Mus sp.
P388 [14] = assay: Antitumor activity against intraperitoneally implanted P388 murine leukemia in CD2F1 mice with 10E6 at 25 mg/kg on day 1, expressed tumor-free surv/total;0/5; type: functional, Mus sp.; settings: route intraperitoneal
CAKI-1 (Homo sapiens) [15] = assay: In vitro cytotoxicity was evaluated against renal CAKI-1 cells
SK-MEL-28 (Homo sapiens) [16] = assay: In vitro cytotoxicity was evaluated against melanoma SK-MEL-28 cells; 3 x 10E1
DLD-1 [17] = assay: In vitro cytotoxicity was evaluated against colon DLD-1 cells; 4 x 10E1; type: functional, cell-based; settings: Homo sapiens; how it was run: as §1
SK-MEL-28 (Homo sapiens) [18] = assay: In vitro cytotoxicity was evaluated against melanoma SK-MEL-28 cells; 2 x 10E1
CAKI-1 (Homo sapiens) [19] = assay: In vitro cytotoxicity was evaluated against renal CAKI-1 cells; 3 x 10E1
NCI-H23 [20] = assay: In vitro cytotoxicity was evaluated against lung NCI-H23 cells; 1 x 10E1; type: functional, cell-based; settings: Homo sapiens; how it was run: as §1
DLD-1 (Homo sapiens) [21] = assay: In vitro cytotoxicity was evaluated against colon DLD-1 cells; 1 x 10E1
DLD-1 (Homo sapiens) [22] = assay: In vitro cytotoxicity was evaluated against colon DLD-1 cells; 3 x 10E1
NCI-H23 [23] = assay: In vitro cytotoxicity was evaluated against lung NCI-H23 cells; 3 x 10E1; type: functional, cell-based; settings: Homo sapiens; how it was run: as §1
SK-MEL-28 (Homo sapiens) [24] = assay: In vitro cytotoxicity was evaluated against melanoma SK-MEL-28 cells
SK-MEL-28 [25] = assay: In vitro cytotoxicity was evaluated against melanoma SK-MEL-28 cells; 1 x 10E1; type: functional, cell-based; settings: Homo sapiens; how it was run: as §1
SNB-7 [26] = assay: In vitro cytotoxicity was evaluated againstCNS SNB-7 cells; 1 x 10E1; type: functional, cell-based; settings: Homo sapiens; how it was run: as §1
CAKI-1 = assay: In vitro cytotoxicity was evaluated against renal CAKI-1 cells; 3 x 10E1; type: functional, cell-based; settings: Homo sapiens; how it was run: as §1
DLD-1 [27] = assay: In vitro cytotoxicity was evaluated against colon DLD-1 cells; 2 x 10E1; type: functional, cell-based; settings: Homo sapiens; how it was run: as §1

SMILES: O=NN(CCCl)C(=O)OCc1ccccc1[N+](=O)[O-]
- IC50 (NCI-H23 [1]): 3 µg/mL (≈ 10.4 µM)
- IC50 (CAKI-1 (Homo sapiens) [2]): 40 µg/mL (≈ 139 µM)
- IC50 (SK-MEL-28 [3]): 40 µg/mL (≈ 139 µM)
- IC50 (SNB-7 [4]): 1 µg/mL (≈ 3.48 µM)
- IC50 (DLD-1 (Homo sapiens) [5]): 6 µg/mL

SMILES: CC(=O)Oc1ccc(COC(=O)N(CCCl)N=O)cc1
- IC50 (SK-MEL-28 (Homo sapiens) [6]): 10 µg/mL (≈ 33.3 µM)
- IC50 (CAKI-1 (Homo sapiens) [7]): 20 µg/mL (≈ 66.5 µM)
- IC50 (NCI-H23 [1]): 6 µg/mL (≈ 20 µM)
- IC50 (DLD-1 (Homo sapiens) [8]): 20 µg/mL (≈ 66.5 µM)
- T-C (Mus sp. [9]): 3
- IC50 (SNB-7 [10]): 30 µg/mL (≈ 99.8 µM)
- ILS at 25 mg/kg (P388 [11]): 4%
- Survivial / total (Mus sp. [12]): 0
- Net log cell kill (P388 [13]): -0.3
- Survivial / total (P388 [14]): 0

SMILES: O=NN(CCCl)C(=O)Oc1cncnc1
- IC50 (CAKI-1 (Homo sapiens) [15]): 6 µg/mL
- IC50 (NCI-H23 [1]): 2 µg/mL (≈ 8.67 µM)
- IC50 (SK-MEL-28 (Homo sapiens) [16]): 30 µg/mL (≈ 130 µM)
- IC50 (SNB-7 [4]): 6 µg/mL (≈ 26 µM)
- IC50 (DLD-1 [17]): 40 µg/mL (≈ 173 µM)

SMILES: CC(=O)Oc1ccccc1COC(=O)N(CCCl)N=O
- IC50 (SK-MEL-28 (Homo sapiens) [18]): 20 µg/mL (≈ 66.5 µM)
- IC50 (CAKI-1 (Homo sapiens) [19]): 30 µg/mL (≈ 99.8 µM)
- IC50 (NCI-H23 [20]): 10 µg/mL
- IC50 (SNB-7 [4]): 6 µg/mL (≈ 20 µM)
- IC50 (DLD-1 (Homo sapiens) [21]): 10 µg/mL (≈ 33.3 µM)

SMILES: O=NN(CCCl)C(=O)Oc1cccnc1
- IC50 (CAKI-1 (Homo sapiens) [19]): > 30 µg/mL
- IC50 (DLD-1 (Homo sapiens) [22]): > 30 µg/mL
- IC50 (SNB-7 [10]): > 30 µg/mL
- IC50 (SK-MEL-28 (Homo sapiens) [16]): > 30 µg/mL
- IC50 (NCI-H23 [23]): > 30 µg/mL

SMILES: O=NN(CCCl)C(=O)OCc1ccc([N+](=O)[O-])cc1
- IC50 (SK-MEL-28 (Homo sapiens) [24]): 1 µg/mL
- IC50 (CAKI-1 (Homo sapiens) [15]): 3 µg/mL
- IC50 (NCI-H23 [1]): 1 µg/mL (≈ 3.48 µM)
- IC50 (SNB-7 [4]): 1 µg/mL (≈ 3.48 µM)
- IC50 (DLD-1 (Homo sapiens) [5]): 5 µg/mL

SMILES: CC(=O)OCC1OC(OC(=O)N(CCCl)N=O)C(OC(C)=O)C(OC(C)=O)C1OC(C)=O (stereo not given)
- IC50 (SK-MEL-28 [25]): 10 µg/mL (≈ 20.7 µM)
- IC50 (SNB-7 [26]): 10 µg/mL
- IC50 (NCI-H23 [1]): 3 µg/mL (≈ 6.21 µM)
- IC50 (CAKI-1): > 30 µg/mL
- IC50 (DLD-1 [27]): 20 µg/mL (≈ 41.4 µM)

SMILES: Nc1ccn([C@@H]2O[C@H](CO)[C@@H](O)[C@@H]2O)c(=O)n1 [CYTARABINE]
- pIC50 (SK-MEL-28 (Homo sapiens) [24]): 6.00
- pIC50 (CAKI-1 (Homo sapiens) [15]): < 5.30
- pIC50 (SNB-7 [26]; read-out: IC50): 6.00
- pIC50 (NCI-H23 [20]; read-out: IC50): 6.00
- pIC50 (DLD-1 (Homo sapiens) [5]): < 5.30
